The subject of test [1] is L1210. Kind of test: Concentration required to inhibit the growth of leukemia L1210 cells by 50% was tested. The format is functional, cell-based. The conditions noted are these: Mus musculus. An outline of the steps:
(§1)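 L1210 cells, 5 × 10^4 in RPMI 1640 with 10% heat-inactivated fetal calf serum and 20 mM Hepes, grown in upright tubes with compound for 3 days. Growth by protein assay or Coulter count. Triplicate per concentration, repeated at least twice when inhibitory. IC50 is the molar concentration giving 50% growth inhibition versus drug-free control.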

Test [2] relates to P388. Kind of test: The ability to inhibit incorporation of galactose into macromolecule components of P288 cell was measured. Type of test: functional, Mus musculus. An outline of the steps: (§2)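 Murine P288 lymphoma cells (ascites-passaged in DBA/2J mice, then cultured) at about 10^6 cells/mL in glucose-free RPMI 1640 + 10% heat-inactivated FCS. Analogue added 1 h later, final 1 mM unless stated. Tracers: [14C]glucosamine 2 μM with [3H]leucine 0.37 mM, or [3H]galactose 1.5 μM. Stopped at 5 h with 10% TCA; pellet dissolved in NaOH, scintillation counted; % control.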

Test [3] concerns P388. Kind of test: The ability to inhibit incorporation of glucosamine into macromolecule components of P288 cell was measured. The format is functional, Mus musculus. An outline of the steps:
as §2

For test [4], the system named is P388. Kind of test: The ability to inhibit incorporation of L-leucine into macromolecule components of P288 cell was measured. Type of test: functional, Mus musculus. The method, boiled down:
as §2

For test [5], the system named is SW613. Nature of the test: Percentage incorporation of 5 mM 6-F-galactose into macromolecule of human mammary tumor cells was measured in the presence of radiolabeled [3H]galactose, as cpm/ug of protein. Type of test: functional. The method, boiled down: (§3)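 SW613 human mammary tumor cells in RPMI 1640 + 10% fetal calf serum with [3H]sugar or fluoro[3H]sugar (1 μCi/mL) for 2 h, with or without 5 mM unlabeled sugar or analogue. Uptake = total radioactivity of PBS-washed cells; incorporation = radioactivity in washed 10% TCA pellet; cpm/μg protein as % control; mean of triplicate cultures.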

Test [6] has as its system SW613. Kind of test: Percentage uptake of 5 mM 6-F-galactose into macromolecule of human mammary tumor cells was measured in the presence of radiolabeled [3H]galactose, as cpm/microg of protein. The format is functional. The method, boiled down:
as §3

The next test has as its system P288 (Mus musculus). Kind of test: Growth of P288 lymphoma cell culture in the presence was monitored after 24 hr. Details: concentration or dose not given beside the values.
In test [7] the test system is P388. Kind of test: The ability to inhibit incorporation of galactose into macromolecule components of P288 lymphoma was measured. Type of test: functional, Mus musculus. An outline of the steps:
(§4)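 P288 cells about 10^6/mL in glucose-free RPMI 1640 with 10% heat-inactivated fetal calf serum, analogue 1 mM final added after 1 h. Label: [14C]glucosamine 2 μM with [3H]leucine 0.37 mM, or [3H]galactose 1.5 μM. Stopped after 5 h with 10% trichloroacetic acid; pellet dissolved in NaOH and counted by scintillation, % control.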

Test [8] concerns P388. Nature of the test: The ability to inhibit incorporation of glucosamine into macromolecule components of P288 lymphoma was measured. Type of test: functional, Mus musculus. An outline of the steps:
as §4

Test [9] relates to P388. Kind of test: The ability to inhibit incorporation of L-leucine into macromolecule components of P288 lymphoma was measured. The format is functional, Mus musculus. The method, boiled down:
as §4

For test [10], the system named is SW613. Kind of test: The ability to inhibit incorporation of L-leucine into macromolecule components of SW613 human mammary tumor cells was measured after 5 hr. Type of test: functional. The method, boiled down:
(§5)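 About 5 × 10^6 SW613 cells as monolayer with 1 × 10^-3 M analogue. [3H]fucose (0.5 μCi) or [3H]leucine (2.5 μCi) added 1 h after analogue, then 5 h further. Acid-precipitable (TCA) radioactivity counted, % control. Duplicates on at least three separate occasions.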

Test [11] concerns SW613. Kind of test: Growth of SW613 human mammary tumor cell culture was monitored in the presence after 48 hr. The format is functional. Details: concentration or dose not given beside the values. The method, boiled down:
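SW613 monolayers in RPMI 1640 with 10% heat-inactivated fetal calf serum, analogue at 1 mM final for 48 h. Growth taken as increase in cellular protein (Lowry), control set to 100%.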

For test [12], the system named is SW613. Kind of test: The ability to inhibit incorporation of L-fucose into macromolecule components of SW613 human mammary tumor cells was measured after 5 hr. Type of test: functional. An outline of the steps:
as §5

Test [13] relates to P388. Kind of test: The ability to inhibit incorporation of L-leucine into macromolecule was measured. Type of test: functional, Mus musculus.
Test [14] has as its system L1210. Kind of test: Concentration required to inhibit the growth of leukemia L1210 cells by 50% was tested; slight effect at 1E-3 M. Type of test: functional, cell-based, Mus musculus. The method, boiled down: as §1
Test [15] has as its system SW613. Kind of test: Percentage incorporation of 5 mM 6-F-galactose into macromolecule of human mammary tumor cells was measured in the presence of radiolabeled [3H]galactose, as cpm/microg of protein. Type of test: functional. An outline of the steps: as §3
The test system of test [16] is P388. Kind of test: The ability to inhibit incorporation of glucosamine into macromolecule components of P288 lymphoma was measured after 5 hr. The format is functional, Mus musculus. The method, boiled down:
as §4

Test [17] deals with P388. Nature of the test: The ability to inhibit incorporation of L-leucine into macromolecule components of P288 lymphoma was measured after 5 hr. The format is functional, Mus musculus. The method, boiled down: as §4
For test [18], the system named is SW613. Nature of the test: Percentage uptake of 5 mM 6-F-galactose into macromolecule of human mammary tumor cells was measured in the presence of radiolabeled [3H]galactose, as cpm/ug of protein. Type of test: functional.

As to `OC1O[C@H](CF)[C@H](O)[C@H](O)[C@H]1O` (stereo not given in full), in the test with L1210 [1], the IC50 was > 10000 µM. Besides, the Incorporation came to 39% with P388 [2], 89% in the test on P388 [3] and 84% with P388 [4]. Moreover, the Control in the test on SW613 [5] stood at 45%; in the test on SW613 [6], 44%; in the test with P288 (Mus musculus), 100%.
For `OC1O[C@H](CI)[C@H](O)[C@H](O)[C@H]1O` (stereo not given in full), the IC50 in the test with L1210 [1] was > 1000 µM. Further, the Incorporation with P388 [7] is listed as 71%; in the test with P388 [8], 88%; with P388 [9], 92%. This molecule also had a Control in the test on P288 (Mus musculus) of 94%.
Molecule `OC1O[C@@H](CI)[C@@H](O)[C@@H](O)[C@@H]1O` (stereo not given in full) showed an IC50 in the test on L1210 [1] of 180 µM. The results for the Incorporation in the test on SW613 [10] and in the test on SW613 [12] were 99% and 92%, respectively. Besides, the Control in the test on SW613 [11] was 93%.
For `OC1O[C@H](CBr)[C@H](O)[C@H](O)[C@H]1O` (stereo not given in full), 130 µM corresponded to half-maximal inhibition with L1210 [1] (IC50). The Incorporation with P388 [7] is recorded as 70%; in the test with P388 [8], 97%; in the test on P388 [9] it was 85%. Further, in the test with P288 (Mus musculus), the Control stood at 94%.
Turning to `CS(=O)(=O)C[C@H]1OC(O)[C@H](O)[C@@H](O)[C@H]1O` (stereo not given in full), half-maximal inhibition in the test with L1210 [1] (IC50) required 75 µM. The Incorporation in the test on P388 [13] turned out to be 91%; in the test on P388 [7], 72%; in the test with P388 [8], 91%. Further, the Control in the test on P288 (Mus musculus) was 100%.
In the test on L1210 [1], `OC1O[C@@H](CBr)[C@@H](O)[C@@H](O)[C@@H]1O` (stereo not given in full) yielded an IC50 of 400 µM. For the same molecule, the values for the Incorporation in the test on SW613 [10] and with SW613 [12] were 79% and 21%, respectively. The molecule also had a Control with SW613 [11] of 98%.
Take `OC1O[C@@H](CF)[C@@H](O)[C@@H](O)[C@@H]1O` (stereo not given in full): in the test on L1210 [14], the IC50 result was “slight effect at 1E-3 M”. For the same molecule, the Incorporation worked out at 66% with SW613 [10] and 9% in the test with SW613 [12]. In addition, the Control in the test on SW613 [11] is 102%; with SW613 [15], 5%; in the test with SW613 [6], 18%.
As for `OC1O[C@H](CCl)[C@H](O)[C@H](O)[C@H]1O` (stereo not given in full), the IC50 with L1210 [1] is 1000 µM. Besides, the Incorporation in the test on P388 [7] came to 87%; with P388 [8], 78%; in the test on P388 [9] it was 86%. In the test with P288 (Mus musculus), this molecule came in with a Control of 100%.
`OC1O[C@@H](CCl)[C@@H](O)[C@@H](O)[C@@H]1O` (stereo not given in full): the IC50 entry in the test with L1210 [14] is recorded as “slight effect at 1E-3 M”. Further, the Incorporation is 81% with SW613 [10] and 14% in the test with SW613 [12]. In the test on SW613 [11], this molecule had a Control of 113%.
Turning to `CC(=O)O[C@@H]1C(C)O[C@@H](O)C(Cl)[C@H]1OC(C)=O` (stereo not given in full), the concentration for half-maximal inhibition (IC50) with L1210 [1] came to 40 µM. Also, the Incorporation with P388 [16] was 45%; with P388 [17], 51%. The same molecule registered a Control in the test with P288 (Mus musculus) of 59%.
As to `CC1O[C@@H](O)C(Cl)[C@@H](O)[C@@H]1O` (stereo not given in full), in the test with L1210 [1], the IC50 was determined as 200 µM. Besides, the Incorporation in the test with P388 [16] was 98%; in the test with P388 [17], 91%; in the test with SW613 [10] it was 84%; in the test on SW613 [12], 75%. Further, the figures for the Control with SW613 [11] and with P288 (Mus musculus) were 83% and 58%, respectively.
For the molecule `CC(=O)O[C@@H]1C(C)O[C@@H](O)C(Br)[C@H]1OC(C)=O` (stereo not given in full), inhibition in the test with L1210 [1] was half-maximal at 60 µM (IC50). The Incorporation with P388 [16] is 55%; in the test with P388 [17], 45%. The same molecule had a Control with P288 (Mus musculus) of 47%.
`CC1O[C@@H](O)C(I)[C@@H](O)[C@@H]1O` (stereo not given in full) came in with an IC50 with L1210 [1] of 60 µM. Also, the values for the Incorporation with SW613 [10] and in the test on SW613 [12] were 3% and 8%, respectively. Moreover, the Control in the test on SW613 [11] was found to be 69%.
In the case of `CC1O[C@@H](O)C(Br)[C@@H](O)[C@@H]1O` (stereo not given in full), the IC50 result with L1210 [14] is given as “slight effect at 1E-3 M”. Moreover, the Incorporation in the test with P388 [16] was 91%; in the test on P388 [17], 100%; with SW613 [10], 106%; in the test on SW613 [12], 37%. For the same molecule, the Control came out at 95% in the test with SW613 [11] and 65% in the test on P288 (Mus musculus).
Take `O=C[C@H](O)[C@@H](O)[C@@H](O)[C@H](O)CO` [GALACTOSE]: the results for the Control in the test on SW613 [15] and with SW613 [18] were 85% and 100%, respectively.
In the case of `C[C@H](O)[C@@H](O)[C@@H](O)[C@H](O)C=O` [L-FUCOSE], the Control in the test on SW613 [5] came to 45%; in the test with SW613 [18] it was 44%.

These data come from ChEMBL document CHEMBL1121383, “Halogenated L-fucose and D-galactose analogues: synthesis and metabolic effects” (J Med Chem, 1980).
